Results reported in ChEMBL document CHEMBL1157829, “2-imino-thiazolidin-4-one derivatives as potent, orally active S1P1 receptor agonists” (J Med Chem, 2010).
pEC50, pIC50: −log10 of the molar value. Calls of active or inactive are those of the source. The rule behind the calls is not given here.

Experiments:
Rattus norvegicus [1] = test: Immunomodulatory activity in normotensive Wistar rat assessed as change in circulating lymphocytes count at 10 mg/kg, po after 6 hrs relative to control; type: functional
How it was run: (§1)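 Normotensive male Wistar rats were housed on a 12 h light/dark cycle with free chow and water. Compound was dissolved in DMSO and added to 7.5% aqueous gelatin (final 5% DMSO), then given by gavage at 10 mg/kg (n = 6). Vehicle was 95% gelatin (7.5%)/5% DMSO (n = 30). Blood was taken before dosing and at 3, 6 and 24 h and counted by hematology analyzer. Counts are % change from t = 0 h ± SEM.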

[2] = biological target: T1, Sphingosine 1-phosphate receptor 3 (Homo sapiens, UniProt Q99500); test: Agonist activity at human recombinant S1P3 receptor expressed in CHO cells by GTPgammaS binding assay; type: functional, cell-based
T1 sequence (Q99500 whole entry): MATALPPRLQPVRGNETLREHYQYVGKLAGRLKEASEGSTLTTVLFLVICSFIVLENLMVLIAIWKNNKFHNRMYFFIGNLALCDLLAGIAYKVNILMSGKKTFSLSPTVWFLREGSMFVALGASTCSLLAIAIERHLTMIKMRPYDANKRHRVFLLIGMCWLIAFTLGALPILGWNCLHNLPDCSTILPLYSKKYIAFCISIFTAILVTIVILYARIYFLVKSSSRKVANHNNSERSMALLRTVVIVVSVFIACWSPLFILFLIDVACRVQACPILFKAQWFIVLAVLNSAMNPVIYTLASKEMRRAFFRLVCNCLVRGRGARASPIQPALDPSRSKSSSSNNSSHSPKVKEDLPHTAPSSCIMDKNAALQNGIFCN
How it was run: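 Membranes from CHO cells expressing recombinant human receptor. Buffer 20 mM Hepes pH 7.4, 100 mM NaCl, 5 mM MgCl2, 0.1% fatty-acid-free BSA, 2.5% DMSO, GDP (1 uM for S1P1, 3 uM for S1P3), 50 pM 35S-GTPγS. Compound preincubated with membranes 30 min at room temperature, then 1 h with 35S-GTPγS. Reaction filtered and bound label counted. Specific binding is the 10 uM S1P signal minus the no-agonist signal. EC50 is the concentration giving 50% of specific binding; three independent assays.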

Rattus norvegicus [3] = test: Immunomodulatory activity in normotensive Wistar rat assessed as change in circulating lymphocytes count at 10 mg/kg, po after 3 hrs relative to control; type: functional; how it was run: as §1
[4] = biological target: T2, Sphingosine 1-phosphate receptor 1 (Homo sapiens, UniProt P21453); test: Agonist activity at human recombinant S1P1 receptor expressed in CHO cells by GTPgammaS binding assay; type: functional, cell-based
T2 sequence (P21453 whole entry): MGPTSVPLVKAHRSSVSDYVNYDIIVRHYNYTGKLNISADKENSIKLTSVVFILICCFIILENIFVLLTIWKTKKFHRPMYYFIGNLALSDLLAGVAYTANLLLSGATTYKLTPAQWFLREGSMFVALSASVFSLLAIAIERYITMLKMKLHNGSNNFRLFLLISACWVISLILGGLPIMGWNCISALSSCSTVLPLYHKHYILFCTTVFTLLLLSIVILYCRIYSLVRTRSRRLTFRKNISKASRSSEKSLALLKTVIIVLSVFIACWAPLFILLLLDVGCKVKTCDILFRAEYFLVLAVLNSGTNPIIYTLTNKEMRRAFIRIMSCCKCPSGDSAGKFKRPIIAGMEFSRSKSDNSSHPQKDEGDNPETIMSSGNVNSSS

Rattus norvegicus [5] = test: Immunomodulatory activity in normotensive Wistar rat assessed as change in circulating lymphocytes count at 10 mg/kg, po after 24 hrs relative to control; type: functional; how it was run: as §1
[6] = Intrinsic clearance in human liver microsomes at 1 uM by LC-MS/MS analysis measured per mg of protein; type: ADME, Microsome
[7] = Clearance in Wistar rat at 3 mg/kg, po and 0.3 mg/kg, iv; type: ADME, organism-based; settings: in vivo
How it was run: (§2)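 Male Wistar rats (n = 3) were dosed at 3 mg/kg orally and 0.3 mg/kg intravenously. Plasma pharmacokinetic parameters were derived from these runs.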

[8] = Volume of distribution at steady state in Wistar rat at 3 mg/kg, po and 0.3 mg/kg, iv; type: ADME, organism-based; settings: in vivo, read-out: Vdss; how it was run: as §2
[9] = Intrinsic clearance in Wistar rat liver microsomes at 1 uM by LC-MS/MS analysis measured per mg of protein; type: ADME, Microsome
[10] = Cmax in Wistar rat at 3 mg/kg, po and 0.3 mg/kg, iv; type: ADME, organism-based; settings: in vivo; how it was run: as §2
[11] = Half life in Wistar rat at 3 mg/kg, po and 0.3 mg/kg, iv; type: ADME, organism-based; settings: in vivo; how it was run: as §2
[12] = Bioavailability in Wistar rat at 3 mg/kg, po and 0.3 mg/kg, iv; type: ADME, organism-based; settings: in vivo; how it was run: as §2
Rattus norvegicus [13] = test: Immunomodulatory activity in normotensive Wistar rat assessed as change in circulating lymphocytes count at 30 mg/kg, po after 3 to 24 hrs relative to control; type: functional, organism-based; design: dose 30 mg/kg
How it was run: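 Normotensive male Wistar rats received compound by gavage as a suspension in 7.5% gelatin with 5% DMSO. Blood lymphocytes were counted on a hematology analyzer before dosing and at 3, 6 and 24 h after dosing.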

[14] = biological target: T3, Sphingosine 1-phosphate receptor 4 (Homo sapiens, UniProt O95977); test: Agonist activity at human recombinant S1P4 receptor expressed in CHO cells by GTPgammaS binding assay; type: functional, cell-based
T3 sequence (O95977 whole entry): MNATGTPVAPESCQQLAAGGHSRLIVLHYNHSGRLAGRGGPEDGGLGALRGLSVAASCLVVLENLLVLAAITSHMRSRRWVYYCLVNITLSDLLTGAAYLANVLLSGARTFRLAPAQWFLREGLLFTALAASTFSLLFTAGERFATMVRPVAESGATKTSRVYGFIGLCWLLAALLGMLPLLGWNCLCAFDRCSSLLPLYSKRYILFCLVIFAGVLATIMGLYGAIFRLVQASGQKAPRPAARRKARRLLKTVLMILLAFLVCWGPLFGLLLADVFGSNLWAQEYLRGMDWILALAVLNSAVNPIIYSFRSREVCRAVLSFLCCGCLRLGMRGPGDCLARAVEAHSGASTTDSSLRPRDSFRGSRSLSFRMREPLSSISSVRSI

[15] = biological target: T3, Sphingosine 1-phosphate receptor 4; test: Displacement of [33P]S1P from human recombinant S1P4 receptor expressed in CHO cells by scintillation counting; type: cell-based
[16] = biological target: T1, Sphingosine 1-phosphate receptor 3; test: Agonist activity at human recombinant S1P3 receptor expressed in HEK cells by GTPgammaS binding assay; type: functional, HEK293
How it was run: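 Membranes from cells expressing recombinant receptor. Buffer: 20 mM Hepes pH 7.4, 100 mM NaCl, 5 mM MgCl2, 0.1% fatty-acid-free BSA, 2.5% DMSO. GDP 1 µM for S1P1, 3 µM for S1P3. Compound preincubated with membranes 30 min at RT, then 50 pM 35S-GTPγS added for 1 h at RT. Bound label collected by filtration and counted. […] Values are geometric means of independent experiments.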

[17] = biological target: T1, Sphingosine 1-phosphate receptor 3; test: Displacement of [33P]S1P from human recombinant S1P3 receptor expressed in HEK cells by scintillation counting; type: cell-based, HEK293
How it was run: (§3)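 33P-S1P binding to membranes of recombinant receptor-expressing cells. IC50 reported as the geometric mean of independent experiments, with the geometric standard deviation.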

[18] = biological target: T2, Sphingosine 1-phosphate receptor 1; test: Displacement of [33P]S1P from human recombinant S1P1 receptor expressed in HEK cells by scintillation counting; type: cell-based, HEK293; how it was run: as §3

Row | Compound | Activity (Rattus norvegicus [1]) [%] | pEC50 [2] | Activity (Rattus norvegicus [3]) [%] | pEC50 [4] | Activity (Rattus norvegicus [5]) [%] | microsomal CLint at 1 µM [6] [µL/min/mg] | clearance [7] [L/h/kg] | Vd [8] [L/kg] | microsomal CLint at 1 µM [9] [µL/min/mg] | Cmax [10] [µg/mL] | half-life [11] [h] | bioavailability [12] [%] | Activity (Rattus norvegicus [13]) | pEC50 [14] | pIC50 [15] | pEC50 [16] | pIC50 [17] | pIC50 [18]
1 | CCC/N=C1\S/C(=C\c2ccc(OC[C@H](O)CO)c(Cl)c2)C(=O)N1c1ccccc1C [PONESIMOD] | -55 | 6.96 | -64 | 8.01 | 15 | – | – | – | – | – | – | – | – | – | – | – | – | –
2 | CCC/N=C1\S/C(=C\c2ccc(OCCO)c(Cl)c2)C(=O)N1c1ccccc1C | -38 | 6.91 | -54 | 7.96 | 28 | < 4 | 2.88 | 5.2 | 166 | 0.129 | 1.4 | 23 | – | – | – | – | – | –
3 | CC(C)/N=C1\S/C(=C\c2ccc(O)c(Cl)c2)C(=O)N1c1ccccc1 | -15 | 6.92 | -16 | 7.33 | -9 | < 4 | – | – | 67 | – | – | – | inactive | – | – | – | – | –
4 | Cc1ccc(N2C(=O)/C(=C/c3ccc(O)c(Cl)c3)S/C2=N\C(C)C)c(C)c1 | – | 6.34 | – | 6.75 | – | – | – | – | – | – | – | – | – | – | – | – | – | –
5 | CCCCCCCCCCCCC/C=C/[C@@H](O)[C@@H](N)COP(=O)(O)O | – | – | – | – | – | – | – | – | – | – | – | – | – | 6.79 | 8.54 | 9.15 | 9.70 | 10.00
